The source made the active and inactive calls. No cut-off for these calls is given here.
Assays:
A498 [1] = test: Induction of apoptosis in human A498 cells assessed as late apoptotic cells at 0.5 uM after 48 hrs by AnnexinV/FITC-propidium iodide staining-based flow cytometry (reference value: 9.6%); format: functional
How it was run: (§1)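 Flow cytometry with annexin V-FITC/PI double labeling of A498 cells treated for 12, 24, 36 or 48 h; untreated cells served as the 0 h control. Stained in binding buffer for 15 min at room temperature in the dark, with more binding buffer added just before analysis. Annexin V+/PI− (Q4) counted as early apoptotic and annexin V+/PI+ (Q2) as late apoptotic.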

A498 [2] = test: Induction of apoptosis in human A498 cells assessed as late apoptotic cells at 0.5 uM after 12 hrs by AnnexinV/FITC-propidium iodide staining-based flow cytometry (reference value: 9.6%); format: functional; how it was run: as §1
A498 [3] = test: Cytotoxicity against human A498 cells assessed as cell shrinkage at 0.5 uM after 24 hrs by phase contrast microscopy; format: functional, cell-based
How it was run: (§2)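 A498 cells were plated at 5 × 10⁵ per well and exposed to 0.5 µM for 24 h. Cell rounding and shrinkage were scored by microscopy against untreated control cells.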

A498 [4] = test: Cytotoxicity against human A498 cells assessed as cell rounding at 0.5 uM after 24 hrs by phase contrast microscopy; format: functional, cell-based; how it was run: as §2
A498 [5] = test: Cytotoxicity against human A498 cells assessed as reduction in cell viability at 0.1 uM after 48 hrs by MTT assay relative to control; format: functional
TK-10 = test: Cytotoxicity against human TK10 cells after 48 hrs by sulforhodamine B assay; format: functional; details: TK-10, 48 h
IGROV-1 = test: Cytotoxicity against human IGROV1 cells after 48 hrs by sulforhodamine B assay; format: functional; details: IGROV-1, 48 h
SK-MEL-5 = test: Cytotoxicity against human SK-MEL-5 cells after 48 hrs by sulforhodamine B assay; format: functional; details: SK-MEL-5, 48 h
SNB-75 = test: Cytotoxicity against human SNB75 cells after 48 hrs by sulforhodamine B assay; format: functional; details: SNB-75, 48 h
SF-539 = test: Cytotoxicity against human SF539 cells after 48 hrs by sulforhodamine B assay; format: functional; details: SF-539, 48 h
SF-295 = test: Cytotoxicity against human SF295 cells after 48 hrs by sulforhodamine B assay; format: functional; details: SF-295, 48 h
HCT-116 = test: Cytotoxicity against human HCT116 cells after 48 hrs by sulforhodamine B assay; format: functional; details: HCT-116, 48 h
NCI-H23 = test: Cytotoxicity against human NCI-H23 cells after 48 hrs by sulforhodamine B assay; format: functional; details: NCI-H23, 48 h
A498 [6] = test: Cell cycle arrest in human A498 cells assessed as accumulation at G2/M phase at 0.5 uM after 36 hrs by propidium iodide staining-based flow cytometry (reference value: 5.39 +/- 0.01%); format: functional
A498 [7] = test: Cell cycle arrest in human A498 cells assessed as accumulation at G0/G1 phase at 0.5 uM after 48 hrs by propidium iodide staining-based flow cytometry (reference value: 78.70 +/- 0.02%); format: functional
A498 [8] = test: Induction of apoptosis in human A498 cells assessed as reduction in mitochondrial membrane potential at 0.5 uM after 12 to 48 hrs by JC-1 staining-based flow cytometry; format: functional, cell-based
How it was run: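 A498 cells at 1 × 10⁶ cells/mL, untreated or treated for 12–48 h, were stained with JC-1 working solution for 10–15 min and analysed by flow cytometry. High-potential cells show intense red JC-1 aggregate fluorescence; loss of potential is scored as the population with reduced red fluorescence.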

A498 [9] = test: Induction of apoptosis in human A498 cells assessed as increase in cytochrome C level at 0.5 uM after 6 to 48 hrs by Western blotting analysis; format: functional, cell-based
How it was run: (§3)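 A498 cells exposed for 6, 12, 24, 36 or 48 h, then washed in PBS and lysed. Lysates were held on ice for 30 min and spun at 12 000g for 20 min. Supernatant protein was measured by Bradford assay, run on 10% SDS-PAGE and transferred to nitrocellulose. Blots were probed for AIF, Endo G, Apaf-1, cytochrome c, caspase 9 and caspase 3, with β-actin as loading control; n = 3 independent experiments.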

A498 [10] = test: Induction of apoptosis in human A498 cells assessed as increase in Endo G level at 0.5 uM after 6 to 48 hrs by Western blotting analysis; format: functional, cell-based; how it was run: as §3
A498 [11] = test: Induction of apoptosis in human A498 cells assessed as caspase-3 activation at 0.5 uM after 24 hrs by Western blotting analysis; format: functional, cell-based; how it was run: as §3
A498 [12] = test: Induction of cell cycle arrest at G2/M phase in human A498 cells assessed as increase in CDK1 expression at 0.5 uM after 6 hrs by Western blotting analysis; format: functional, cell-based
How it was run: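 A498 cells exposed to 0.5 µM for 6, 12, 24, 36 or 48 h, then lysed on ice 30 min and spun 12 000g 20 min. Protein measured by Bradford; 20 µg per lane run on 10% SDS-PAGE, transferred to nitrocellulose, probed for cyclin B1 and CDK1, β-actin as loading control; n = 3 independent experiments.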

Detroit 551 = test: Cytotoxicity against human Detroit 551 cells after 48 hrs by MTT assay; format: cell-based; details: Detroit 551, 48 h
[13] = read-out: pLC50 (the source's name) (converted)

With `OCc1ccc(Cn2c3ccccc3c3oc(CO)cc32)o1` the Activity (A498 [1]) was 21.2%, the Activity (A498 [2]) was 10% and the Activity (A498 [3]) was “Active”. For the same compound, the Activity (A498 [4]) was “Active”, the Activity (A498 [5]) was 82.8% and the GI50 (TK-10) was 0.537 µM. It also gave a CC50 (TK-10; [13]) of over 100 µM, a TGI (TK-10; read-out: pTGI (converted)) of 3.24 µM and a GI50 (IGROV-1) of 4.68 µM. It also gave a CC50 (IGROV-1; [13]) of over 100 µM, a TGI (IGROV-1; read-out: pTGI) of over 100 µM and a GI50 (SK-MEL-5) of over 100 µM. The CC50 (SK-MEL-5; [13]) was over 100 µM, the TGI (SK-MEL-5; read-out: pTGI) was over 100 µM and the GI50 (SNB-75) was 46.8 µM. It also gave a CC50 (SNB-75; [13]) of over 100 µM, a TGI (SNB-75; read-out: pTGI) of over 100 µM and a GI50 (SF-539) of over 100 µM. The CC50 (SF-539; [13]) was over 100 µM, the TGI (SF-539; read-out: pTGI) was over 100 µM and the GI50 (SF-295) was 26.9 µM. The CC50 (SF-295; [13]) was over 100 µM, the TGI (SF-295; read-out: pTGI) was over 100 µM and the GI50 (HCT-116) was 0.912 µM. For the same compound, the CC50 (HCT-116; [13]) was over 100 µM, the TGI (HCT-116; read-out: pTGI) was over 100 µM and the GI50 (NCI-H23) was over 100 µM. The CC50 (NCI-H23; [13]) was over 100 µM, the TGI (NCI-H23; read-out: pTGI) was over 100 µM and the Activity (A498 [6]) was 15.98%. The Activity (A498 [7]) was 71.26%, the Activity (A498 [8]) was “Active” and the Activity (A498 [9]) was “Active”. For the same compound, the Activity (A498 [10]) was “Active”, the Activity (A498 [11]) was “Active” and the Activity (A498 [12]) was “Active”. The IC50 (Detroit 551) was over 50 µM.
